Consider 1 compound from ChEMBL document CHEMBL3612001, “Design and discovery of 2-(4-(1H-tetrazol-5-yl)-1H-pyrazol-1-yl)-4-(4-phenyl)thiazole derivatives as cardiotonic agents via inhibition of PDE3” (Bioorg Med Chem, 2015).

Data set [1] deals with Cardiac atrium. Briefly: Cardiotonic activity in reserpine-pretreated and spontaneously beating rat atria assessed as inotropic activity by measuring contractile force at 1 uM (reference value: 100%). It is filed as functional. An outline of the steps: (§1)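 Male Wistar rats (250–350 g) given reserpine 5 mg/kg ip 24 h before euthanasia under thiopental 80 mg/kg ip. Whole atria mounted in Krebs–Henseleit (95% O2/5% CO2, 35–37 °C, pH 7.35–7.45) at ~0.5 g resting tension, equilibrated 40–50 min. Used only if unresponsive to tyramine 1.5 μM. Compound added cumulatively (1–100 μM). Isometric force and rate recorded, six atria per compound.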

In data set [2] the test system is Cardiac atrium. The data set can be described thus: Cardiotonic activity in reserpine-pretreated and spontaneously beating rat atria assessed as inotropic activity by measuring contractile force at 100 uM (reference value: 100%). Type of data set: functional. In a few lines:
as §1

For data set [3], the system named is Cardiac atrium. The data set can be described thus: Toxic cardiotonic activity in reserpine-pretreated and spontaneously beating rat atria assessed as chronotropic activity by measuring contractile frequency rate at 100 uM (reference value: 100%). It is filed as toxicity. In a few lines: as §1
Data set [4] concerns Mus musculus. The data set can be described thus: Toxicity in Swiss albino mouse assessed as changes in absolute and relative organ weight at 100 mg/kg, po dosed once orally for 28 days. Type of data set: organism-based. As to conditions: in vivo, 672 h. An outline of the steps: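 Sub-acute oral study in Swiss albino mice, 20–25 g, 3 male + 3 female per group, 7-day acclimatisation, 22 ± 5 °C, 12 h light/dark cycle, standard feed and water ad libitum. Compound dissolved in DMSO, suspended in 0.7% CMC, given orally once daily for 28 days at 0.1, 1, 10 or 100 mg/kg, against vehicle controls. Animals observed throughout; gross pathology with absolute and relative organ weights at end; n = 6.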

The subject of data set [5] is Mus musculus. Briefly: Toxicity in Swiss albino mouse assessed as changes in haemoglobin level at 0.1 mg/kg, po dosed once orally for 28 days (reference value: 13.87 +/- 0.46 g/dL). As to conditions: in vivo, 672 h. Type of data set: organism-based.
Data set [6] deals with Mus musculus. The data set can be described thus: Toxicity in Swiss albino mouse assessed as changes in cholesterol level at 0.1 mg/kg, po dosed once orally for 28 days (reference value: 138.43 +/- 1.52 mg/dL). It is filed as organism-based. As to conditions: in vivo, 672 h.
Data set [7] deals with Mus musculus. Briefly: Toxicity in Swiss albino mouse assessed as changes in triglycerides level at 0.1 mg/kg, po dosed once orally for 28 days (reference value: 263.69 +/- 3.38 mg/dL). It is filed as organism-based. As to conditions: in vivo, 672 h.
The test system of data set [8] is Mus musculus. Briefly: Toxicity in Swiss albino mouse assessed as changes in ALP level at 0.1 mg/kg, po dosed once orally for 28 days (reference value: 132.4 +/- 6.26 U/L). Type of data set: organism-based. The conditions noted are these: in vivo, 672 h.
Data set [9] concerns Mus musculus. Briefly: Toxicity in Swiss albino mouse assessed as changes in SGOT level at 0.1 mg/kg, po dosed once orally for 28 days (reference value: 112.7 +/- 10.6 U/L). It is filed as organism-based. The conditions noted are these: in vivo, 672 h.
For data set [10], the system named is Mus musculus. The data set can be described thus: Toxicity in Swiss albino mouse assessed as changes in body weight at 1 mg/kg, po dosed once orally for 28 days (reference value: 31.2 +/- 1.6g). Type of data set: organism-based. As to conditions: in vivo, 672 h.
Data set [11] relates to Mus musculus. Briefly: Toxicity in Swiss albino mouse assessed as changes in triglycerides level at 1 mg/kg, po dosed once orally for 28 days (reference value: 263.69 +/- 3.38 mg/dL). It is filed as organism-based. The conditions noted are these: in vivo, 672 h.
Data set [12] relates to Mus musculus. Briefly: Toxicity in Swiss albino mouse assessed as changes in total protein level at 1 mg/kg, po dosed once orally for 28 days (reference value: 3.45 +/- 0.45 […]). It is filed as organism-based. As to conditions: in vivo, 672 h.
The test system of data set [13] is Mus musculus. The data set can be described thus: Toxicity in Swiss albino mouse assessed as changes in creatinine level at 1 mg/kg, po dosed once orally for 28 days (reference value: 0.04 +/- 0.37 mg/dL). It is filed as organism-based. The conditions noted are these: in vivo, 672 h.
Data set [14] concerns Mus musculus. The data set can be described thus: Toxicity in Swiss albino mouse assessed as changes in ALP level at 1 mg/kg, po dosed once orally for 28 days (reference value: 132.4 +/- 6.26 U/L). Type of data set: organism-based. As to conditions: in vivo, 672 h.
For data set [15], the system named is Mus musculus. Briefly: Toxicity in Swiss albino mouse assessed as changes in haemoglobin level at 10 mg/kg, po dosed once orally for 28 days (reference value: 13.87 +/- 0.46 g/dL). It is filed as organism-based. As to conditions: in vivo, 672 h.
Data set [16] deals with Mus musculus. The data set can be described thus: Toxicity in Swiss albino mouse assessed as changes in triglycerides level at 10 mg/kg, po dosed once orally for 28 days (reference value: 263.69 +/- 3.38 mg/dL). It is filed as organism-based. As to conditions: in vivo, 672 h.
In data set [17] the test system is Mus musculus. Briefly: Toxicity in Swiss albino mouse assessed as changes in ALP level at 10 mg/kg, po dosed once orally for 28 days (reference value: 132.4 +/- 6.26 U/L). It is filed as organism-based. As to conditions: in vivo, 672 h.
Data set [18] deals with Mus musculus. Briefly: Toxicity in Swiss albino mouse assessed as changes in albumin level at 10 mg/kg, po dosed once orally for 28 days (reference value: 2.78 +/- 1.82 g/dL). It is filed as organism-based. The conditions noted are these: in vivo, 672 h.
Data set [19] deals with Mus musculus. The data set can be described thus: Toxicity in Swiss albino mouse assessed as changes in SGPT level at 10 mg/kg, po dosed once orally for 28 days (reference value: 41.46 +/- 17.25 U/L). It is filed as organism-based. The conditions noted are these: in vivo, 672 h.
In data set [20] the test system is Mus musculus. Briefly: Toxicity in Swiss albino mouse assessed as changes in SGOT level at 10 mg/kg, po dosed once orally for 28 days (reference value: 112.7 +/- 10.6 U/L). Type of data set: organism-based. The conditions noted are these: in vivo, 672 h.
For data set [21], the system named is Mus musculus. Briefly: Toxicity in Swiss albino mouse assessed as changes in cholesterol level at 100 mg/kg, po dosed once orally for 28 days (reference value: 138.43 +/- 1.52 mg/dL). It is filed as organism-based. As to conditions: in vivo, 672 h.
In data set [22] the test system is Mus musculus. Briefly: Toxicity in Swiss albino mouse assessed as changes in creatinine level at 100 mg/kg, po dosed once orally for 28 days (reference value: 0.04 +/- 0.37 mg/dL). As to conditions: in vivo, 672 h. It is filed as organism-based.

Consider `Fc1ccc(-c2csc(-n3cc(-c4nnn[nH]4)cn3)n2)cc1`, for which the Activity in the data set with Cardiac atrium [1] is 110%; in the data set with Cardiac atrium [2], 163%; in the data set on Cardiac atrium [3], 123%; in the data set on Mus musculus [4], “Non-toxic”; in the data set with Mus musculus [5] it was 14.5 g/dL; with Mus musculus [6], 125.66 mg/dL. Also, the Activity with Mus musculus [7] is 254.1 mg/dL; in the data set on Mus musculus [8] it was 135.5 U/L; in the data set with Mus musculus [9], 107.8 U/L; in the data set on Mus musculus [10], 28.04 g; with Mus musculus [11], 247.26 mg/dL; in the data set on Mus musculus [12], 3.64 g/dL. Also, the Activity in the data set with Mus musculus [13] amounted to 0.04 mg/dL; in the data set with Mus musculus [14] it was 136.6 U/L; with Mus musculus [15], 15.72 g/dL; in the data set with Mus musculus [16], 251.86 mg/dL; in the data set with Mus musculus [17], 133.3 U/L; in the data set on Mus musculus [18] it was 2.57 g/dL. The Activity in the data set with Mus musculus [19] was found to be 41.8 U/L; with Mus musculus [20], 110.2 U/L; in the data set on Mus musculus [21], 134.3 mg/dL; with Mus musculus [22], 0.05 mg/dL.
